In ChEMBL document CHEMBL1124386, “Selective thyromimetics. Cardiac-sparing thyroid hormone analogues containing 3'-arylmethyl substituents” (J Med Chem, 1989):
≈ marks a conversion by molar mass, not a printed value. Calls of active or inactive are those of the source. The calls are words filed in the database; no cut-off is given here.

Legend:
[1] = Binding affinity to the thyroid hormone receptor was determined in vitro in isolated nuclei of rat liver relative to 3,5,3' triiodothyronine; type: tissue-based
Rattus norvegicus [2] = assay: Percent increase in oxygen consumption after seven daily doses of test compound given intramuscularly, with concentration of compound at 20 mg/kg; type: functional; conditions: route intramuscular
How it was run: (§1)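 Euthyroid rats given seven daily doses, intramuscular or oral, by line; whole-body oxygen consumption measured as percent increase in metabolic rate.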

Rattus norvegicus [3] = assay: Potency for induction of GPDH (mitochondrial cytochrome C3-phosphoglycerate oxidoreductase) was measured 48 hours after single intramuscular injection relative to T3 in liver; type: functional
Rattus norvegicus [4] = assay: Percent increase in oxygen consumption after seven daily doses of test compound given perorally, with concentration of compound; I=inactive after 2 daily doses of 5o mg/kg; type: functional, organism-based; how it was run: as §1
Rattus norvegicus [5] = assay: Potency for induction of GPDH (mitochondrial cytochrome C3-phosphoglycerate oxidoreductase) was measured 48 hr after single im injection relative to T3 in heart; I=inactive after 2 daily doses of 50 mg/kg; type: functional, organism-based; design: dose 50 mg/kg
Rattus norvegicus [6] = assay: Percent increase in oxygen consumption after seven daily doses of test compound given perorally, with concentration of compound at 0.04 mg/kg; type: functional; conditions: route oral; how it was run: as §1
Rattus norvegicus [7] = assay: Potency for induction of GPDH (mitochondrial cytochrome C3-phosphoglycerate oxidoreductase) was measured 48 hours after single intramuscular injection relative to […] in liver; type: functional
Rattus norvegicus [8] = assay: Potency for induction of GPDH (mitochondrial cytochrome C 3-phosphoglycerate oxidoreductase) was measured 48 hr after single im injection relative to T3 in heart; LM=low maximal response after 2 daily doses of 50 mg/kg; type: functional, organism-based; design: dose 50 mg/kg; conditions: filed as partial agonist
[9] = test system: Thyroid hormone receptor (Rattus norvegicus); assay: Binding affinity to thyroid hormone receptor, relative to 3,5,3' triiodothyronine receptor, in isolated nuclei of heart
Rattus norvegicus [10] = assay: In vivo binding affinity for 3,5,3'' triiodothyronine receptor of heart nuclei 1 hr after intravenous administration; type: organism-based
Rattus norvegicus [11] = assay: In vivo binding affinity for 3,5,3' triiodothyronine receptor of liver nuclei 1 hour after intravenous administration; type: organism-based
[12] = Aqueous solubility at 37 degree Celsius at pH 7.38; type: physicochemical
How it was run: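 Solubility in aqueous medium at 37 °C, pH 7.38; given in units of ×10^5 mol/L.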

[13] = partition coefficient at 25 degree Celsius in octanol/aqueous buffer at pH 6.02; type: physicochemical
Rattus norvegicus [14] = assay: Percent increase in oxygen consumption after seven daily doses of test compound given perorally, with concentration of compound at 5 mg/kg; type: functional; conditions: route oral; how it was run: as §1
Rattus norvegicus [15] = assay: Percent increase in oxygen consumption after seven daily doses of test compound given intramuscularly, ata conc of 3.3 mg/kg; type: functional; conditions: route intramuscular; how it was run: as §1
Rattus norvegicus [16] = assay: Percent increase in oxygen consumption after seven daily doses of test compound given perorally, with concentration of compound at 0.1 mg/kg; type: functional; conditions: route oral; how it was run: as §1
Rattus norvegicus [17] = assay: Percent increase in oxygen consumption after seven daily doses of test compound given intramuscularly, with the concentration of compound at 0.1 mg/kg; type: functional; conditions: route intramuscular; how it was run: as §1
Rattus norvegicus [18] = assay: Potency for induction of GPDH (mitochondrial cytochrome C3-phosphoglycerate oxidoreductase) was measured 48 hours after single intramuscular injection relative to T3 in heart; type: functional
Rattus norvegicus [19] = assay: Potency for induction of GPDH (mitochondrial cytochrome C3-phosphoglycerate oxidoreductase) was measured relative to T3 in heart; I=inactive after 2 daily doses of 50 mg/kg; type: functional, organism-based; design: dose 50 mg/kg
Rattus norvegicus [20] = assay: Percent increase in oxygen consumption after seven daily oral doses of 5 mg/kg in euthyroid rats
[21] = biological target: T1, Thyroid hormone receptor beta (Rattus norvegicus) (UniProt P18113); assay: Binding affinity to the receptor was determined in isolated nuclei of liver in vitro relative to 3,5,3' triiodothyronine receptor
T1 sequence (whole entry): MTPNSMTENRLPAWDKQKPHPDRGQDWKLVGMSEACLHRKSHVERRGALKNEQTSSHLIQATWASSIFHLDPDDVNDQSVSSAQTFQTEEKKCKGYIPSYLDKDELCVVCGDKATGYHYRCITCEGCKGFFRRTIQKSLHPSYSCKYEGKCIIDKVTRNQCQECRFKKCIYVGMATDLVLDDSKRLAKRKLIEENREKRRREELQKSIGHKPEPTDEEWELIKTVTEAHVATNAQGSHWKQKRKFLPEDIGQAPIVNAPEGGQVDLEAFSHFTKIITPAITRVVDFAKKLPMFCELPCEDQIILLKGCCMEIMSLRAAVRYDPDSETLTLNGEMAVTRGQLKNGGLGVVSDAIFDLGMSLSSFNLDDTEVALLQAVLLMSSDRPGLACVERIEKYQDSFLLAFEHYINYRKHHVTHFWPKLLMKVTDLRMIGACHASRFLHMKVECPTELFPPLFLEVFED

[22] = biological target: T1, Thyroid hormone receptor beta (Rattus norvegicus); assay: In vivo binding affinity to the receptor was determined in nuclei of heart 1 h after intravenous administration relative to 3,5,3' triiodothyronine receptor
[23] = biological target: T1, Thyroid hormone receptor beta (Rattus norvegicus); assay: Binding affinity to the receptor was determined in isolated nuclei of heart(In vitro) relative to T3
[24] = Partition coefficient at 25 degree Celsius in octanol/aqueous buffer at pH 6.02; type: physicochemical
Rattus norvegicus [25] = assay: Percent increase in oxygen consumption after seven daily doses in mg/kg increase of test compound given perorally; I=inactive after 2 daily doses of 50 mg/kg; type: functional, organism-based; design: dose 50 mg/kg; how it was run: as §1
[26] = biological target: T1, Thyroid hormone receptor beta (Rattus norvegicus); assay: Binding affinity to the receptor was determined in nuclei of liver In vivo 1 hour after intravenous administration relative to T3; type: organism-based
[27] = Selectivity, ratio between relative ID50 in liver and heart
How it was run: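 Liver/heart selectivity in rats, calculated as (relative ID50)liver divided by (relative ID50)heart, from in vivo nuclear binding 1 h after intravenous dosing.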

Rattus norvegicus [28] = assay: Percent increase in oxygen consumption in dose-mg/Kgfter seven daily doses of test compound given intramuscularly, at a conc of 3.3 mg/kg; type: functional; conditions: route intramuscular; how it was run: as §1
[29] = biological target: T1, Thyroid hormone receptor beta (Rattus norvegicus); assay: Binding affinity to the receptor was determined in nuclei of heart in vivo 1 hour after intravenous administration relative to 3,5,3' triiodothyronine receptor
Rattus norvegicus [30] = assay: Percent increase in oxygen consumption after seven daily doses of test compound given intramuscularly, at a conc of 3.3 mg/kg; type: functional; conditions: route intramuscular; how it was run: as §1
Rattus norvegicus [31] = assay: Percent increase in oxygen consumption after seven daily doses of test compound given perorally; I=inactive after 2 daily doses of 50 mg/kg; type: functional, organism-based; design: dose 50 mg/kg; how it was run: as §1
[32] = biological target: T1, Thyroid hormone receptor beta (Rattus norvegicus); assay: Binding affinity to the receptor was determined in vitro in isolated nuclei of rat liver relative to T3; type: tissue-based
[33] = biological target: T1, Thyroid hormone receptor beta (Rattus norvegicus); assay: In vitro binding affinity to the receptor was determined in isolated nuclei of heart relative to T3; type: functional
Rattus norvegicus [34] = assay: Percent increase in oxygen consumption after seven daily doses of test compound given perorally, with value in braces indicating the concentration of compound at 5 mg/kg; type: functional; conditions: route oral; how it was run: as §1
Rattus norvegicus [35] = assay: Percent increase in oxygen consumption after seven daily doses of test compound given intramuscularly, with the concentration of compound at 10 mg/kg; type: functional; conditions: route intramuscular; how it was run: as §1
Rattus norvegicus [36] = assay: Percent increase in oxygen consumption after seven daily doses of test compound given perorally, with concentration of compound at 5.3 mg/kg; type: functional; conditions: route oral; how it was run: as §1

Q: Which Relative IC50 [1] does the source give for `O=C(O)Cc1cc(Br)c(Oc2ccc(O)c(Cc3ccc(O)nc3)c2)c(Br)c1` here?
A: The Relative IC50 was 3.

Q: And the Increase (Rattus norvegicus [2])?
A: The Increase was 21%.

Q: And the “Relative ED50” value (Rattus norvegicus [3])?
A: The value was 2.

Q: And the “% increase O2 consumption” value (Rattus norvegicus [4])?
A: The value was “inactive”.

Q: What about the “Relative ED50” value (Rattus norvegicus [5]) of the same compound?
A: Its value is “inactive”.

Q: Which Relative IC50 [1] does the source give for `N[C@@H](Cc1cc(Cl)c(Oc2ccc(O)c(Cc3ccc(O)nn3)c2)c(Cl)c1)C(=O)O` here?
A: The Relative IC50 was 0.48.

Q: What about the Increase (Rattus norvegicus [6]) of the same compound?
A: Its Increase is 15%.

Q: And the “Relative ED50” value (Rattus norvegicus [7])?
A: The value was 25.

Q: And the “Relative ED50” value (Rattus norvegicus [8])?
A: The value was “Partial agonist”.

Q: What about the Relative IC50 [9] of the same compound?
A: Its Relative IC50 is 0.8.

Q: With `N[C@@H](Cc1cc(Br)c(Oc2ccc(O)c(Cc3ccc(O)nc3)c2)c(Br)c1)C(=O)O` as the compound, how does the Relative IC50 [1] read?
A: The Relative IC50 was 2.

Q: And the Relative ID50 (Rattus norvegicus [10])?
A: Its Relative ID50 is 0.3.

Q: And the Relative ID50 (Rattus norvegicus [11])?
A: Its Relative ID50 is 23.

Q: And the solubility [12]?
A: The solubility was 33 µM (≈ 17.8 µg/mL).

Q: What about the logD [13] of the same compound?
A: The logD was 0.7.

Q: And the Increase (Rattus norvegicus [14])?
A: The Increase was 31%.

Q: What about the “Relative ED50” value (Rattus norvegicus [3]) of the same compound?
A: The value was 6.9.

Q: What about the “Relative ED50” value (Rattus norvegicus [5]) of the same compound?
A: Its value is “inactive”.

Q: What about the Increase (Rattus norvegicus [15]) of the same compound?
A: The Increase was 32%.

Q: What about the Relative IC50 [9] of the same compound?
A: The Relative IC50 was 1.8.

Q: With `N[C@@H](Cc1cc(Br)c(Oc2ccc(O)c(Cc3ccc(O)nn3)c2)c(Br)c1)C(=O)O` as the compound, how does the Relative IC50 [1] read?
A: Its Relative IC50 is 0.9.

Q: What about the Increase (Rattus norvegicus [16]) of the same compound?
A: The Increase was 20%.

Q: And the Increase (Rattus norvegicus [17])?
A: Its Increase is 20%.

Q: What about the “Relative ED50” value (Rattus norvegicus [18]) of the same compound?
A: The value was <0.1.

Q: What about the “Relative ED50” value (Rattus norvegicus [3]) of the same compound?
A: Its value is 18.

Q: Which Relative IC50 [1] does the source give for `O=C(O)CCCc1cc(Br)c(Oc2ccc(O)c(Cc3ccc(O)nc3)c2)c(Br)c1` here?
A: The Relative IC50 was 21.7.

Q: What about the “Relative ED50” value (Rattus norvegicus [3]) of the same compound?
A: Its value is 0.69.

Q: What about the “Relative ED50” value (Rattus norvegicus [19]) of the same compound?
A: The value was “inactive”.

Q: What about the Increase (Rattus norvegicus [20]) of the same compound?
A: Its Increase is 19%.

Q: And the Relative IC50 [21]?
A: Its Relative IC50 is 21.7.

Q: What about the Relative ID50 [22] of the same compound?
A: Its Relative ID50 is 0.26.

Q: With `N[C@@H](Cc1cc(I)c(Oc2ccc(O)c(Cc3ccc(O)nc3)c2)c(I)c1)C(=O)O` as the compound, how does the Relative IC50 [23] read?
A: The Relative IC50 was 2.7.

Q: What about the Relative IC50 [1] of the same compound?
A: The Relative IC50 was 2.3.

Q: What about the solubility [12] of the same compound?
A: Its solubility is 10 µM (≈ 6.32 µg/mL).

Q: What about the logD [24] of the same compound?
A: The logD was 1.01.

Q: And the Increase (Rattus norvegicus [25])?
A: Its Increase is “inactive”.

Q: What about the “Relative ED50” value (Rattus norvegicus [3]) of the same compound?
A: The value was 1.7.

Q: And the “Relative ED50” value (Rattus norvegicus [5])?
A: Its value is “inactive”.

Q: What about the Relative ID50 [26] of the same compound?
A: Its Relative ID50 is 10.

Q: And the Ratio [27]?
A: The Ratio was 50.

Q: What about the Increase (Rattus norvegicus [28]) of the same compound?
A: The Increase was 19%.

Q: And the Relative ID50 [29]?
A: The Relative ID50 was 0.2.

Q: Which results are given for `N[C@@H](Cc1cc(I)c(Sc2ccc(O)c(Cc3ccc(O)nc3)c2)c(I)c1)C(=O)O`?
A: Relative IC50 [1]: 14.8; Increase (Rattus norvegicus [30]): 26%; % increase O2 consumption (Rattus norvegicus [31]): inactive; Relative ED50 (Rattus norvegicus [3]): 16.6; Relative ED50 (Rattus norvegicus [5]): inactive; Relative IC50 [9]: 19.4

Q: What does the source list for `Cc1cc(CC(N)C(=O)O)cc(C)c1Oc1ccc(O)c(Cc2ccc(O)nc2)c1` (centres undefined)?
A: Relative IC50 [32]: 0.083; Relative IC50 [33]: 0.14; Increase (Rattus norvegicus [34]): 18%; Increase (Rattus norvegicus [35]): 28%; Relative ED50 (Rattus norvegicus [3]): 1.1; Relative ED50 (Rattus norvegicus [5]): inactive

Q: For `N[C@@H](Cc1cc(Br)c(Sc2ccc(O)c(Cc3ccc(O)nc3)c2)c(Br)c1)C(=O)O`, which Relative IC50 [1] is on record?
A: Its Relative IC50 is 9.8.

Q: And the Increase (Rattus norvegicus [36])?
A: The Increase was 16%.

Q: What about the “Relative ED50” value (Rattus norvegicus [7]) of the same compound?
A: The value was 14.5.

Q: What about the “Relative ED50” value (Rattus norvegicus [8]) of the same compound?
A: The value was “Partial agonist”.

Q: And the Relative IC50 [9]?
A: The Relative IC50 was 10.2.
